16 compounds from PubChem BioAssay can be followed below.

Calls of active or inactive are those of the source.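 Rule for the calls, unless noted: active = Her2 level under about 52% in both replicate screens, with viability over 70% of control (limit read from the data); inconclusive = Her2 under the limit in one screen only, or viability under 70%; inactive = Her2 level above the set limit.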

The nature of test [1]: Her2 expression decrease, cell viability multiplex – SKBR3 breast tumor cells, AlphaScreen, ATP viability, primary screen (AID 461).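 For Her2 level: lower value means less Her2 protein in the cells.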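 For viability: percent of carrier control wells set as 100% viability.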 Conditions: SKBR3 Her2 protein level, 18-24 h, measured here: SKBR3 viability, ATP luminescence, at 10 µM. For orientation: Bead proximity is the source of the signal in Alpha formats.
Test [2] concerns the target Receptor tyrosine-protein kinase erbB-2 (Homo sapiens) (UniProt P04626). Described as above. Conditions: 18-24 h, at 10 µM, stronger effect = lower value.
Test [3] is described as follows: reduced viability of SK-BR-3 breast cancer cells – cell-based, 24 h, human, pilot screen (AID 572;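 active = viability at or below 10% of carrier control in both of two separate runs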;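 note: compound exposure lasted between 18 and 24 h rather than exactly 24 h; 100% = carrier-treated control wells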). Conditions: SK-BR-3 viability, CellTiter-Glo luminescence, at 10 µM, stronger effect = lower value.
Test [4] is described as follows: HUVEC growth inhibition – cell-based, human, primary screen (AID 575;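 active = viability at or below 30% in both replicate assays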;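 note: 100% = median of untreated cell wells with 0.1% DMSO on each plate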). Conditions: HUVEC proliferation, CellTiter-Glo luminescence, 72 h; at 10 µM; stronger effect = lower value. Summed up:
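Material: primary human umbilical vein endothelial cells / Schedule: 72 h exposure, 37 °C, 5% CO2, 30 min RT equilibration / Signal: ATP-based CellTiter-Glo luminescent read / Read-out basis: percent of median DMSO-control luminescence / Control set: 32 DMSO-only cell-control wells (high), 32 MePR drug-control wells (low) per plate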

Test [5] can be described thus: H69AR cell proliferation blockers – human, duplicate replicates, primary screen (AID 580;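 active = viability at or under a set limit in both replicates, limit being median viability minus 3 SD, cut at about 48% in these data, passing the limit was not always enough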;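 note: 100% = mean luminescence of untreated wells and 0% = no signal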). The note with it: H69AR lung tumor cells viability, ATP luminescence, 72 h; at 10 µM; stronger effect = lower value.
Test [6] is described as follows: MRP1 drug-resistance reversers in H69AR cells – cell-based, doxorubicin co-treatment, pilot screen (AID 601;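 active = viability loss from added drug above about 55%, and viability with drug at most 40%, in both replicates, limit read from the data, passing the limit was not always enough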). The note with it: CellTiter-Glo, 72 h, at 10 µM; for differential viability (reversal): stronger effect = higher value. Background: ATP-based viability assays read luminescence as a measure of living cells.
A short description of test [7]: yeast transport mutant growth inhibition pilot in 384-well plates, post-Golgi transport modulator project (AID 636; in the data active = inhibition above about 31%). Conditions: absorbance 615 nm, about 18 h, stronger effect = higher value.
Test [8] can be described thus: growth suppression of yeast trafficking mutant, preliminary HTS, modulators of trafficking downstream of Golgi apparatus project, 1536-format plate, OD 615 nm (AID 637; in the data active = inhibition above about 30%). The note with it: yeast transport mutant growth, absorbance 615 nm, 18 h; stronger effect = higher value.
[9] abbreviates: H69AR cells + 2 uM doxorubicin, measured here: viability with 2 uM doxorubicin, stronger effect = lower value.
[10] abbreviates: H69AR cells, compound alone cytotoxicity.

Receptor tyrosine-protein kinase erbB-2 (Homo sapiens), sequence (P04626 whole entry, looked up): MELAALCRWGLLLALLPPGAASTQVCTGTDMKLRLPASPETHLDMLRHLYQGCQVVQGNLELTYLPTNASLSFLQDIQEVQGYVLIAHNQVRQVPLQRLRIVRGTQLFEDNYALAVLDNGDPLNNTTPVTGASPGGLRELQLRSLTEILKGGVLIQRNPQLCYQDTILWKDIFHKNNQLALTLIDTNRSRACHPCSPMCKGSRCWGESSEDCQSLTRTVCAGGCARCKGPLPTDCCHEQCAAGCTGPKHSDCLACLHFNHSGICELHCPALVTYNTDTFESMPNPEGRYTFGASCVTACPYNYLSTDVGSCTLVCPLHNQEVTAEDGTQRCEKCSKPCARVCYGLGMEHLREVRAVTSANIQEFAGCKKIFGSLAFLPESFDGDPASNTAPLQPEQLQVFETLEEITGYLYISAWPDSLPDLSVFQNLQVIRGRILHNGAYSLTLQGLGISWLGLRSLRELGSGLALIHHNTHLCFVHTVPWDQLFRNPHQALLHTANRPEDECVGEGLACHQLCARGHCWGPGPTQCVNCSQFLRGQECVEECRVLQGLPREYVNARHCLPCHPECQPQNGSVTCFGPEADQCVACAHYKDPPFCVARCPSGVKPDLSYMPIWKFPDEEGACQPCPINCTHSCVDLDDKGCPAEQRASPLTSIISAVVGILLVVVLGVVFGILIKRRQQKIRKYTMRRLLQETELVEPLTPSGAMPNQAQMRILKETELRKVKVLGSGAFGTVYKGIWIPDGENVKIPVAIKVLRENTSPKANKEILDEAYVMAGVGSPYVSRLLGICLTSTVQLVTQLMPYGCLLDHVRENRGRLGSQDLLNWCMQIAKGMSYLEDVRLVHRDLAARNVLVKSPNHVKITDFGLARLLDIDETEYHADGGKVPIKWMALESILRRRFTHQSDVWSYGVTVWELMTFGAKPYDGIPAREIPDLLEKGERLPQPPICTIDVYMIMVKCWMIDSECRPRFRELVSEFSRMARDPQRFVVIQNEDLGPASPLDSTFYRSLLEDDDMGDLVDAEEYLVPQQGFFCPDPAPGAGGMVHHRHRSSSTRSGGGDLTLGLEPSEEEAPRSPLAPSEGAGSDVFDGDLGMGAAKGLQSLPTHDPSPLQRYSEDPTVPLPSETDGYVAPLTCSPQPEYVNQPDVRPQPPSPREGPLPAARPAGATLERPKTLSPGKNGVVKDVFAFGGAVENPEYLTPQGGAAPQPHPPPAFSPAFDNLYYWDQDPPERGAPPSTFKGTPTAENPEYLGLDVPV

Usually viability stands for a read-out of living cells in per cent, often relative to untreated cells. The inhibition is the change of the read-out against control, counted positive when it falls. As to `Nc1c(S(=O)(=O)c2cccs2)c2nc3ccccc3nc2n1CC1CCCO1` (stereo not given), the viability in test [1] is 79.5%; in test [3] it was 79.5% (inactive); in test [4], 85.2% (inactive); in test [5] it was 85.9% (inactive); in test [6] (setting [9]) it was 81%; in test [6] (setting [10]), 85.9%. Besides, the Her2 level in test [2] is 89.5% (inactive). Besides, the differential viability (reversal) in test [6] (H69AR cells + 2 uM doxorubicin) was 4.9% (inactive). The values for the inhibition in test [7] and in test [8] were -2.21% (inactive) and -1.33% (inactive), respectively.

`COc1ccc(N2CCN(C(=O)COc3ccc4ccccc4c3)CC2)cc1`: the viability in test [1] was 77.5%; in test [3] it was 77.5% (inactive); in test [4], 84.8% (inactive); in test [5], 108% (inactive); in test [6] (setting [9]), 90.8%; in test [6] (setting [10]), 108%. Moreover, the Her2 level in test [2] is 86.5% (inactive). In addition, in test [6] (H69AR cells + 2 uM doxorubicin), the differential viability (reversal) is 17.1% (inactive). The results for the inhibition in test [7] and in test [8] were -6.35% (inactive) and 3.11% (inactive), respectively.

As to `O=C(NC1CCCC1)c1ccc(S(=O)(=O)N2CCCC2)cc1`, the viability in test [1] was 107%; in test [3], 107% (inactive); in test [4] it was 103% (inactive); in test [5] it was 87.6% (inactive); in test [6] (setting [9]), 95%; in test [6] (setting [10]) it was 87.6%. Besides, the Her2 level in test [2] was 120% (inactive). The differential viability (reversal) in test [6] (H69AR cells + 2 uM doxorubicin) is -7.37% (inactive). Further, the results for the inhibition in test [7] and in test [8] were -1.08% (inactive) and 0.83% (inactive), respectively.

As to `CCCCOc1ccc(C(=O)Nn2cnnc2)cc1`, the viability in test [1] was 95.5%; in test [3], 95.5% (inactive); in test [4], 84.5% (inactive); in test [5], 89.5% (inactive); in test [6] (setting [9]), 89.4%; in test [6] (setting [10]), 89.5%. The Her2 level in test [2] was 87% (inactive). In test [6] (H69AR cells + 2 uM doxorubicin), the differential viability (reversal) is 0.185% (inactive). The inhibition in test [7] was -5% (inactive); in test [8] it was -2% (inactive).

As for `C=CCN1C(=O)/C(=C2\SC(N3CCOCC3)=NC2=O)c2cc(Br)ccc21`, the viability is 82.5% in test [1]; 82.5% (inactive) in test [3]; 86.1% (inactive) in test [4]; 83.1% (inactive) in test [5]; 87.5% in test [6] (setting [9]); 83.1% in test [6] (setting [10]). The Her2 level in test [2] is 84.5% (inactive). Besides, the differential viability (reversal) in test [6] (H69AR cells + 2 uM doxorubicin) was -4.46% (inactive). Besides, the inhibition in test [7] was -1.32% (inactive); in test [8], -2.55% (inactive).

`CCOc1cccc(C(=O)Nc2cccc(-c3nc4ncccc4o3)c2C)c1`: the viability in test [1] is 99%; in test [3], 99% (inactive); in test [4], 81.5% (inactive); in test [5], 75.6% (inactive); in test [6] (setting [9]), 88.5%; in test [6] (setting [10]), 75.6%. In test [2], the Her2 level is 75.5% (inactive). Also, the differential viability (reversal) in test [6] (H69AR cells + 2 uM doxorubicin) was -12.9% (inactive). The inhibition in test [7] is -0.39% (inactive); in test [8], -0.97% (inactive).

For `CC(C)OC(=O)C(CC(=O)O)NCc1ccccc1` (stereo not given), the viability in test [1] is 98%; in test [3] it was 98% (inactive); in test [4], 97.5% (inactive); in test [5], 91.6% (inactive); in test [6] (setting [9]) it was 88%; in test [6] (setting [10]), 91.6%. Besides, in test [2], the Her2 level is 91.5% (inactive). In addition, the differential viability (reversal) in test [6] (H69AR cells + 2 uM doxorubicin) is 3.69% (inactive). The inhibition in test [7] was -2.63% (inactive); in test [8] it was -1.29% (inactive).

Take `COc1ccc(C(=O)N2CCN(C3CCC(c4ccccc4)CC3)CC2)cc1OC` (stereo not given): the viability in test [1] was 108%; in test [3], 108% (inactive); in test [4], 95.2% (inactive); in test [5], 83% (inactive); in test [6] (setting [9]), 85.6%; in test [6] (setting [10]) it was 83%. The Her2 level in test [2] was 93% (inactive). In test [6] (H69AR cells + 2 uM doxorubicin), the differential viability (reversal) was -2.52% (inactive). For the same compound, the inhibition in test [7] was -4.16% (inactive); in test [8], -3.67% (inactive).

For `CCN(CCNC(=O)C1CCN(S(=O)(=O)CC)CC1)c1ccccc1`, the viability is 124% in test [1]; 124% (inactive) in test [3]; 112% (inactive) in test [4]; 95.7% (inactive) in test [5]; 89.4% in test [6] (setting [9]); 95.7% in test [6] (setting [10]). The Her2 level in test [2] is 92.5% (inactive). Besides, the differential viability (reversal) in test [6] (H69AR cells + 2 uM doxorubicin) was 6.31% (inactive). Besides, the inhibition in test [7] was -7.84% (inactive); in test [8] it was -8.33% (inactive).

As for `O=C(CCN1CCN(c2ccc(F)cc2)CC1)Nc1ccccc1F`, the viability in test [1] is 91.5%; in test [3] it was 91.5% (inactive); in test [4], 90.4% (inactive); in test [5], 86% (inactive); in test [6] (setting [9]), 91.3%; in test [6] (setting [10]), 86%. In addition, in test [2], the Her2 level was 91% (inactive). In addition, in test [6] (H69AR cells + 2 uM doxorubicin), the differential viability (reversal) is -5.33% (inactive). The inhibition in test [7] was -5.73% (inactive); in test [8], 4.75% (inactive).

As to `O=C(NCc1cccnc1)C1c2ccccc2C(=O)N1Cc1ccco1` (stereo not given), the viability in test [1] is 94.5%; in test [3], 94.5% (inactive); in test [4] it was 92% (inactive); in test [5], 92.9% (inactive); in test [6] (setting [9]) it was 81.3%; in test [6] (setting [10]) it was 92.9%. For the same compound, in test [2], the Her2 level is 91% (inactive). For the same compound, in test [6] (H69AR cells + 2 uM doxorubicin), the differential viability (reversal) is 11.6% (inactive). In addition, the inhibition in test [7] is -1.56% (inactive); in test [8] it was -3.65% (inactive).

Regarding `CC(=O)NC(Cc1c[nH]c2ccccc12)C(=O)OCC(=O)Nc1cc(C)on1` (stereo not given), the viability in test [1] is 91.5%; in test [3], 91.5% (inactive); in test [4], 101% (inactive); in test [5], 97% (inactive); in test [6] (setting [9]), 86%; in test [6] (setting [10]) it was 97%. Besides, the Her2 level in test [2] was 117% (inactive). Besides, in test [6] (H69AR cells + 2 uM doxorubicin), the differential viability (reversal) is 11% (inactive). In addition, the inhibition in test [7] was 3.46% (inactive); in test [8], -7.83% (inactive).

Turning to `Cc1nc2ccccc2c(=O)n1CC(=O)N1CCOCC1`, the viability in test [1] is 120%; in test [3], 120% (inactive); in test [4] it was 107% (inactive); in test [5], 90.4% (inactive); in test [6] (setting [9]), 99.8%; in test [6] (setting [10]) it was 90.4%. Moreover, in test [2], the Her2 level was 90.5% (inactive). Further, the differential viability (reversal) in test [6] (H69AR cells + 2 uM doxorubicin) is -9.46% (inactive). For the same compound, the inhibition in test [7] is 0.67% (inactive); in test [8], -4.35% (inactive).

Turning to `CC(C)Cn1c(-c2ccc(F)cc2)n[nH]c1=S`, the viability in test [1] was 114%; in test [3], 114% (inactive); in test [4], 80% (inactive); in test [5], 88.8% (inactive); in test [6] (setting [9]) it was 80.7%; in test [6] (setting [10]), 88.8%. For the same compound, the Her2 level in test [2] is 98.5% (inactive). In test [6] (H69AR cells + 2 uM doxorubicin), the differential viability (reversal) is 8.11% (inactive). The inhibition in test [7] is -5% (inactive); in test [8] it was -1.33% (inactive).

Turning to `CCOC(=O)CC(=O)CSc1[nH]c(=O)cc(C)c1C#N`, the viability was 87.5% in test [1]; 87.5% (inactive) in test [3]; 99.3% (inactive) in test [4]; 108% (inactive) in test [5]; 104% in test [6] (setting [9]); 108% in test [6] (setting [10]). In addition, the Her2 level in test [2] was 106% (inactive). The differential viability (reversal) in test [6] (H69AR cells + 2 uM doxorubicin) was 4.69% (inactive). Moreover, the inhibition was -4.8% (inactive) in test [7] and -0.16% (inactive) in test [8].

For the compound `c1cn(C23CC4CC(CC(C4)C2)C3)cn1`, the viability in test [1] is 113%; in test [3] it was 113% (inactive); in test [4], 104% (inactive); in test [5] it was 92.3% (inactive); in test [6] (setting [9]), 84.1%; in test [6] (setting [10]), 92.3%. In addition, the Her2 level in test [2] was 88% (inactive). In addition, the differential viability (reversal) in test [6] (H69AR cells + 2 uM doxorubicin) was 8.21% (inactive). The inhibition in test [7] is -5.6% (inactive); in test [8], 1.94% (inactive).
